Measured values: ChEMBL document CHEMBL4257493, “Discovery of 7-hydroxyaporphines as conformationally restricted ligands for beta-1 and beta-2 adrenergic receptors” (Medchemcomm, 2018)
pIC50, pKi: −log10 of the molar value. The source made the active and inactive calls. The rule behind the calls is not given here.

Experiments:
[1] = target: T1, Beta-1 adrenergic receptor (Homo sapiens, UniProt P08588); assay: Agonist activity at human beta1-adrenergic receptor expressed in CHO-K1 cells assessed as induction of cAMP accumulation after 15 mins by HTRF assay; format: functional, cell-based
Procedure, shortened: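 cAMP accumulation in human β1-expressing CHO-K1 cells, quantified by HTRF. Vehicle 0.40% DMSO. Incubation 15 minutes at 37°C in HBSS with 5 mM HEPES, 0.1% BSA and 100 μM IBMX, pH 7.4. Run by a contract screening service.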

[2] = target: Alpha-2A adrenergic receptor (Homo sapiens) (UniProt P08913); assay: Binding affinity to andrenergic alpha2A receptor (unknown origin) assessed as inhibition of radioligand binding at 10 uM by radioligand competition binding assay
[3] = target: Alpha-1B adrenergic receptor (Homo sapiens) (UniProt P35368); assay: Binding affinity to andrenergic alpha1B receptor (unknown origin) assessed as inhibition of radioligand binding by radioligand competition binding assay; details: concentration not given here
[4] = species: Homo sapiens; assay: Binding affinity to sigma2 receptor (unknown origin) assessed as inhibition of radioligand binding by radioligand competition binding assay; details: concentration not given here
[5] = target: T1, Beta-1 adrenergic receptor; assay: Displacement of [3H]-CGP-12177 from human beta1-adrenergic receptor
[6] = target: Histamine H2 receptor (Homo sapiens) (UniProt P25021); assay: Binding affinity to histamine H2 receptor (unknown origin) assessed as inhibition of radioligand binding by radioligand competition binding assay; details: concentration not given here
[7] = target: T2, Beta-3 adrenergic receptor (Homo sapiens, UniProt P13945); assay: Binding affinity to andrenergic beta3 receptor (unknown origin) assessed as inhibition of radioligand binding by radioligand competition binding assay
[8] = target: T2, Beta-3 adrenergic receptor; assay: Displacement of [3H]-CGP-12177 from human beta3-adrenergic receptor
[9] = target: 5-hydroxytryptamine receptor 1D (Homo sapiens, UniProt P28221); assay: Binding affinity to 5-HT1D receptor (unknown origin) assessed as inhibition of radioligand binding by radioligand competition binding assay
[10] = target: 5-hydroxytryptamine receptor 1A (Homo sapiens) (UniProt P08908); assay: Binding affinity to 5-HT1A receptor (unknown origin) assessed as inhibition of radioligand binding at 10 uM by radioligand competition binding assay
[11] = target: Alpha-2B adrenergic receptor (Homo sapiens, UniProt P18089); assay: Binding affinity to andrenergic alpha2B receptor (unknown origin) assessed as inhibition of radioligand binding by radioligand competition binding assay
[12] = target: Sigma non-opioid intracellular receptor 1 (Homo sapiens) (UniProt Q99720); assay: Binding affinity to sigma1 receptor (unknown origin) assessed as inhibition of radioligand binding by radioligand competition binding assay; details: concentration not given here
[13] = species: Homo sapiens; assay: Ratio of IC50 for human beta3-adrenergic receptor to IC50 for human beta1-adrenergic receptor
[14] = target: D(4) dopamine receptor (Homo sapiens) (UniProt P21917); assay: Binding affinity to dopamine D4 receptor (unknown origin) assessed as inhibition of radioligand binding by radioligand competition binding assay; details: concentration not given here
[15] = target: 5-hydroxytryptamine receptor 2C (Homo sapiens) (UniProt P28335); assay: Binding affinity to 5-HT2C receptor (unknown origin) assessed as inhibition of radioligand binding by radioligand competition binding assay; details: concentration not given here
[16] = target: Kappa-type opioid receptor (Homo sapiens) (UniProt P41145); assay: Binding affinity to KOR (unknown origin) assessed as inhibition of radioligand binding by radioligand competition binding assay; details: concentration not given here
[17] = target: 5-hydroxytryptamine receptor 7 (Homo sapiens, UniProt P34969); assay: Binding affinity to 5-HT7 receptor (unknown origin) assessed as inhibition of radioligand binding at 10 uM by radioligand competition binding assay
[18] = species: Rattus norvegicus; assay: Binding affinity to rat GABAA BZP receptor assessed as inhibition of radioligand binding by radioligand competition binding assay; details: concentration not given here
[19] = target: 5-hydroxytryptamine receptor 2B (Homo sapiens, UniProt P41595); assay: Binding affinity to 5-HT2B receptor (unknown origin) assessed as inhibition of radioligand binding by radioligand competition binding assay
[20] = target: 5-hydroxytryptamine receptor 1B (Homo sapiens, UniProt P28222); assay: Binding affinity to 5-HT1B receptor (unknown origin) assessed as inhibition of radioligand binding at 10 uM by radioligand competition binding assay
[21] = target: D(2) dopamine receptor (Homo sapiens) (UniProt P14416); assay: Binding affinity to dopamine D2 receptor (unknown origin) assessed as inhibition of radioligand binding by radioligand competition binding assay; details: concentration not given here
[22] = target: Sodium-dependent serotonin transporter (Homo sapiens) (UniProt P31645); assay: Binding affinity to SERT (unknown origin) assessed as inhibition of radioligand binding by radioligand competition binding assay; details: concentration not given here
[23] = target: Beta-2 adrenergic receptor (Homo sapiens, UniProt P07550); assay: Agonist activity at human beta2-adrenergic receptor expressed in CHO-K1 cells assessed as increase in cAMP accumulation after 20 mins by HTRF assay; format: functional, cell-based
Procedure, shortened: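 Human β2 receptor expressed in CHO cells; cAMP accumulation read out by HTRF. Vehicle 0.40% DMSO. Incubated 20 minutes at 37°C in HBSS, 5 mM HEPES, 0.1% BSA, 100 μM IBMX, pH 7.4. Performed by a contract screening service.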

[24] = target: 5-hydroxytryptamine receptor 1E (Homo sapiens) (UniProt P28566); assay: Binding affinity to 5-HT1E receptor (unknown origin) assessed as inhibition of radioligand binding by radioligand competition binding assay; details: concentration not given here
[25] = target: 5-hydroxytryptamine receptor 6 (Homo sapiens, UniProt P50406); assay: Binding affinity to 5-HT6 receptor (unknown origin) assessed as inhibition of radioligand binding at 10 uM by radioligand competition binding assay
[26] = target: 5-hydroxytryptamine receptor 5A (Homo sapiens) (UniProt P47898); assay: Binding affinity to 5-HT5A receptor (unknown origin) assessed as inhibition of radioligand binding by radioligand competition binding assay; details: concentration not given here
[27] = target: T1, Beta-1 adrenergic receptor; assay: Antagonist activity at human beta1-adrenergic receptor expressed in CHO-K1 cells assessed as decrease in isoproterenol-induced cAMP accumulation after 15 mins by HTRF assay; format: functional, cell-based
Procedure, shortened: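 Run as a contract service: human beta1 receptor in CHO-K1 cells, with antagonist mode against isoproterenol-stimulated cAMP. Incubation 15 min at 37 °C in HBSS with 5 mM HEPES, 0.1% BSA and 100 µM IBMX, pH 7.4, in 0.40% DMSO vehicle. cAMP accumulation read by HTRF; dose-response curves.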

[28] = target: Muscarinic acetylcholine receptor M2 (Homo sapiens) (UniProt P08172); assay: Binding affinity to muscarinic M2 receptor (unknown origin) assessed as inhibition of radioligand binding by radioligand competition binding assay; details: concentration not given here
[29] = target: Alpha-2C adrenergic receptor (Homo sapiens) (UniProt P18825); assay: Binding affinity to andrenergic alpha2C receptor (unknown origin) assessed as inhibition of radioligand binding by radioligand competition binding assay; details: concentration not given here
[30] = species: Homo sapiens; assay: Binding affinity to GABAA receptor (unknown origin) assessed as inhibition of radioligand binding by radioligand competition binding assay; details: concentration not given here
[31] = target: Muscarinic acetylcholine receptor M1 (Homo sapiens) (UniProt P11229); assay: Binding affinity to muscarinic M1 receptor (unknown origin) assessed as inhibition of radioligand binding by radioligand competition binding assay; details: concentration not given here
[32] = target: 5-hydroxytryptamine receptor 2A (Homo sapiens) (UniProt P28223); assay: Binding affinity to 5-HT2A receptor (unknown origin) assessed as inhibition of radioligand binding by radioligand competition binding assay; details: concentration not given here

SMILES: COc1cc2c3c(c1OC)-c1ccccc1[C@@H](O)[C@@H]3NCC2
- Activity [1]: inactive
- inhibition [2]: > 50%
- inhibition [3]: < 50%
- inhibition [4]: < 50%
- pIC50 [5]: 8.77
- inhibition [6]: < 50%
- pKi [7]: 6.51
- pIC50 [8]: 6.62
- pKi [9]: 6.07
- inhibition [10]: > 50%
- pKi [11]: 6.24
- inhibition [12]: < 50%
- Ratio IC50 [13]: 150
- inhibition [14]: < 50%
- inhibition [15]: < 50%
- inhibition [16]: < 50%
- inhibition [17]: > 50%
- inhibition [18]: < 50%
- pKi [19]: 6.61
- inhibition [20]: > 50%
- inhibition [21]: < 50%
- inhibition [22]: < 50%
- Activity [23]: inactive
- inhibition [24]: < 50%
- inhibition [25]: > 50%
- inhibition [26]: < 50%
- pIC50 [27]: 7.77
- inhibition [28]: < 50%
- inhibition [29]: < 50%
- inhibition [30]: < 50%
- inhibition [31]: < 50%
- inhibition [32]: < 50%
